Data on 22 compounds can be found in ChEMBL document CHEMBL1806352, “Discovery of imidazo[1,2-b]pyridazines as IKKβ inhibitors. Part 3: exploration of effective compounds in arthritis models” (Bioorg Med Chem Lett, 2011).

Data set [1] is described as follows: Octanol-phosphate buffered saline distribution coefficient, log D of the compound at pH 7.4. It is filed as physicochemical. The method, boiled down:
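PBS pH 7.4 and 1-octanol were mutually pre-saturated for over 12 h. Compound (200 µM) was dissolved in one phase, an equal volume of the other phase was added, and the mixture was shaken 30 min at room temperature. Both phases were assayed by HPLC or LC/MS. Log D7.4 was calculated as log of the octanol/PBS peak area ratio.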

The nature of data set [2]: Permeability of the compound at pH 7.4 by PAMPA method. The format is ADME. The following applies: read-out: permeability. In outline:
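PAMPA was run with the donor filter coated with a phospholipid solution and the acceptor plate filled with acceptor buffer pH 7.4. Plates were incubated 4 h at 25 °C. Compound in both plates was quantified spectrometrically, and effective permeability Pe7.4 was calculated.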

The nature of data set [3]: Apparent permeability across MDCK cells at 10 uM after 1 hr by LC/MS/MS analysis. It is filed as ADME, cell-based, Canis lupus familiaris. Particulars: dog. In outline: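 MDCK cells were grown 6 days on transwells to form monolayers. Compound (10 µM in transport buffer, pH 6.0) was added apically. The basolateral side held buffer at pH 7.4 with 4% BSA, and metoprolol served as positive control. After 1 h at 37 °C, basolateral concentration was measured by LC/MS/MS. Papp was calculated from flux over 3600 s across a 0.33 cm² filter.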

The nature of data set [4]: Plasma concentration in BALB/c mouse at 30 mg/kg, po after 90 mins. It is filed as ADME, organism-based. Also on record: dose 30 mg/kg, route oral.
Data set [5] is described as follows: Tmax in BALB/c mouse at 30 mg/kg, po. The format is ADME, organism-based. Also noted: dose 30 mg/kg, route oral. Particulars: in vivo. In outline:
(§1)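 Fed female BALB/c mice (7 weeks old, n = 3) received a single oral dose of 30 mg/kg suspended in 0.5% (w/v) methyl cellulose. Blood was drawn at 0.5, 1, 2, 4, 8 and 24 h, and plasma was stored at −20 °C. Drug was quantified by LC/MS/MS, and parameters were derived by non-compartmental analysis.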

A short description of data set [6]: AUC (0 to 24 hrs) in Wister-Lewis rat at 30 mg/kg, po. Also on record: time < 24 hr, dose 30 mg/kg, route oral. The following applies: plasma. The format is ADME, organism-based. In outline: (§2)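 Fed female Wistar–Lewis rats (7–8 weeks old, n = 3) were given 30 mg/kg orally as a suspension in 0.5% (w/v) methyl cellulose. Blood samples (0.3 ml) were taken at 0.5, 1, 2, 4, 8 and 24 h. Plasma levels were measured by LC/MS/MS and analysed non-compartmentally.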

Data set [7] can be described thus: Cmax in Wister-Lewis rat at 30 mg/kg, po. It is filed as ADME, organism-based. Also noted: dose 30 mg/kg, route oral. Particulars: in vivo. In outline:
as §2

The nature of data set [8]: Mean residence time in Wister-Lewis rat at 30 mg/kg, po. The format is ADME, organism-based. Also on record: dose 30 mg/kg, route oral. Particulars: in vivo. In outline:
as §2

Data set [9] in a line: Tmax in Wister-Lewis rat at 30 mg/kg, po. The format is ADME, organism-based. Also noted: dose 30 mg/kg, route oral. Particulars: in vivo. The method, boiled down:
as §2

The nature of data set [10]: Cmax in BALB/c mouse at 30 mg/kg, po. It is filed as ADME, organism-based. Also on record: dose 30 mg/kg, route oral. Particulars: in vivo. The method, boiled down: as §1
Data set [11] can be described thus: Mean residence time in BALB/c mouse at 30 mg/kg, po. The format is ADME, organism-based. Also noted: dose 30 mg/kg, route oral. Particulars: in vivo. The method, boiled down: as §1
The nature of data set [12]: Oral steady-state volume of distribution in BALB/c mouse at 30 mg/kg, po. Also noted: dose 30 mg/kg, route oral. The format is ADME, organism-based. The following applies: in vivo, read-out: Vss/F. In outline: as §1
Data set [13] in a line: Oral steady-state volume of distribution in Wister-Lewis rat at 30 mg/kg, po. The format is ADME, organism-based. Also on record: dose 30 mg/kg, route oral. Particulars: in vivo, read-out: Vss/F. The method, boiled down: as §2
Data set [14] in a line: AUC (0 to 24 hrs) in BALB/c mouse at 30 mg/kg, po. It is filed as ADME, organism-based. Also noted: time < 24 hr, dose 30 mg/kg, route oral. The following applies: plasma. In outline:
as §1

Each structure is given as a SMILES string. Bounds are passed on as bounds.

For `O=C(NC[C@@H]1CCCN1)c1ccc(-c2cnc3ccc(NCC4CC4)nn23)cc1`, the logD (commonly the decadic logarithm of the distribution of all forms, ionised or not, between an organic phase and buffer at a given pH) in [1] was found to be 1.8. Besides, in data set [2], the Papp was found to be 0.84 ×10⁻⁶ cm/s.
With `CN(C)CCNC(=O)c1ccc(-c2cnc3ccc(NCC4CC4)nn23)cc1`, in data set [3], the Papp at 1 h, 10 µM stood at 2.1 ×10⁻⁶ cm/s. This compound came in with a logD in data set [1] of 2.5.
`CCCN(C[C@@H]1C[C@@H](F)CN1)C(=O)c1ccc(-c2cnc3ccc(NCC4CC4)nn23)cc1` gave a pH-dependent lipophilicity (logD) in [1] of 3.4.
For the compound `O=C(c1ccc(-c2cnc3ccc(NCC4CC4)nn23)cc1)N(Cc1ccc(Cl)cc1)C[C@@H]1C[C@@H](F)CN1`, the logD in data set [1] was 5.
For `O=C(NCCN1CCCC1)c1ccc(-c2cnc3ccc(NCC4CC4)nn23)cc1`, in data set [3], the Papp at 1 h, 10 µM was determined as 2.3 ×10⁻⁶ cm/s. The compound also yielded a concentration at […] in [4] of 440 ng/mL. In [1], the logD was determined as 2.6. Besides, the Papp in data set [2] was greater than 50 ×10⁻⁶ cm/s.
The corresponding values for `CN(C)CCNC(=O)c1ccc(-c2cnc3ccc(NCC4CC4)nn23)cc1F` are 6.2 ×10⁻⁶ cm/s, 110 ng/mL, 2.7 and greater than 50 ×10⁻⁶ cm/s.
The corresponding values for `O=C(NCCN1CCCC1)c1ccc(-c2cnc3ccc(NCC4CC4)nn23)cc1F` are 5.6 ×10⁻⁶ cm/s, 290 ng/mL, 2.8 and greater than 50 ×10⁻⁶ cm/s.
Compound `O=C(NC[C@@H]1CCCN1)c1ccc(-c2cnc3ccc(NCC4CC4)nn23)cc1F` returned a concentration at […] in data set [4] of 140 ng/mL. Moreover, the logD in data set [1] is 1.8. Moreover, the Papp in data set [2] was determined as 19 ×10⁻⁶ cm/s.
With `O=C(NC[C@@H]1C[C@@H](F)CN1)c1ccc(-c2cnc3ccc(NCC4CC4)nn23)cc1F`, the Tmax – broadly, the time at which the peak concentration occurs – is 1 h in data set [5] and 4 h in data set [9]. For the same compound, the Papp at 1 h, 10 µM in data set [3] is 4.2 ×10⁻⁶ cm/s. Moreover, the exposure AUC(0-t) (commonly the area under the concentration-time curve up to a stated or last time point) at 24 h in [6] turned out to be 23100 ng·h/mL; in data set [14], 888 ng·h/mL. In addition, the Cmax (in general, the maximum level reached in the sampled fluid or tissue) in data set [7] is 4100 ng/mL; in [10] it was 260 ng/mL. For the same compound, the concentration at […] in [4] was 380 ng/mL. Also, the mean residence time (MRT) (as a rule, a mean duration of stay, worked out from the concentration-time curve) was determined as 4.9 h in [8] and 2.3 h in [11]. In [1], this compound gave a logD of 3.1. The figures for the Vd/F in [12] and in [13] were 78 L/kg and 6.5 L/kg, respectively. The Papp in data set [2] was greater than 50 ×10⁻⁶ cm/s.
The compound `O=C(NC[C@@H]1CCCN1)c1ccc(-c2cnc3ccc(NCC4CC4)nn23)cc1Cl` displayed a pH-dependent lipophilicity (logD) in data set [1] of 2.2. Further, in [2], the Papp turned out to be 14 ×10⁻⁶ cm/s.
The corresponding values for `CN(C)CCNC(=O)c1ccc(-c2cnc3ccc(NCC4CC4)nn23)nc1` are 2 and 14 ×10⁻⁶ cm/s.
The corresponding values for `O=C(NCCN1CCCC1)c1ccc(-c2cnc3ccc(NCC4CC4)nn23)nc1` are 2 and 11 ×10⁻⁶ cm/s.
Take `CCCNc1ccc2ncc(-c3ccc(C(=O)NC[C@@H]4C[C@@H](F)CN4)c(F)c3)n2n1`: the concentration at […] in [4] came out at 540 ng/mL. In [1], this compound returned a logD of 3.1. Also, in [2], the Papp was greater than 50 ×10⁻⁶ cm/s.
In [4], `CCCCNc1ccc2ncc(-c3ccc(C(=O)NC[C@@H]4C[C@@H](F)CN4)c(F)c3)n2n1` came in with a concentration at […] of 600 ng/mL. Further, the log distribution coefficient (logD) in data set [1] amounted to 3.5. In data set [2], the Papp is greater than 50 ×10⁻⁶ cm/s.
The corresponding values for `CCCCCNc1ccc2ncc(-c3ccc(C(=O)NC[C@@H]4C[C@@H](F)CN4)c(F)c3)n2n1` are 93 ng/mL, 4 and greater than 50 ×10⁻⁶ cm/s.
On to `O=C(NC[C@@H]1C[C@@H](F)CN1)c1ccc(-c2cnc3ccc(NC4CCC4)nn23)cc1F`, for which the time to peak (Tmax) in data set [5] stood at 1 h; in data set [9], 2.8 h. Further, the Papp at 1 h, 10 µM in data set [3] was found to be 7 ×10⁻⁶ cm/s. The AUC(0-t) at 24 h in data set [6] amounted to 95300 ng·h/mL; in data set [14] it was 1860 ng·h/mL. Further, the highest concentration (Cmax) came to 16000 ng/mL in data set [7] and 750 ng/mL in data set [10]. Besides, in data set [4], the concentration at […] is 1400 ng/mL. For the same compound, the MRT in data set [8] came to 5.1 h; in data set [11], 2 h. In data set [1], this compound yielded a logD of 3.3. In addition, the Vd/F in data set [12] amounted to 32 L/kg; in data set [13], 1.7 L/kg. Besides, in [2], the Papp was greater than 50 ×10⁻⁶ cm/s.
On to `O=C(NC[C@@H]1C[C@@H](F)CN1)c1ccc(-c2cnc3ccc(NC4CCCC4)nn23)cc1F`, for which the concentration at […] in data set [4] amounted to 660 ng/mL. Besides, the logD in [1] was 3.6. In addition, in data set [2], the Papp was greater than 50 ×10⁻⁶ cm/s.
In the case of `CSCCNc1ccc2ncc(-c3ccc(C(=O)NC[C@@H]4C[C@@H](F)CN4)c(F)c3)n2n1`, the logD in data set [1] amounted to 2.8. The Papp in [2] was greater than 50 ×10⁻⁶ cm/s.
`CSCCCNc1ccc2ncc(-c3ccc(C(=O)NC[C@@H]4C[C@@H](F)CN4)c(F)c3)n2n1` gave a concentration at […] in data set [4] of 150 ng/mL. The same compound had a logD in data set [1] of 3. The Papp in data set [2] stood at 40 ×10⁻⁶ cm/s.
In [4], `O=C(NC[C@@H]1C[C@@H](F)CN1)c1ccc(-c2cnc3ccc(NCCCF)nn23)cc1F` yielded a concentration at […] of 480 ng/mL. The logD in data set [1] was 2.5. In addition, the Papp in data set [2] amounted to 33 ×10⁻⁶ cm/s.
The like results for `O=C(NC[C@@H]1C[C@@H](F)CN1)c1ccc(-c2cnc3ccc(NCCCCF)nn23)cc1F` were, in that order, 420 ng/mL, 2.8 and greater than 50 ×10⁻⁶ cm/s.
The corresponding values for `O=C(NC[C@@H]1C[C@@H](F)CN1)c1ccc(-c2cnc3ccc(NCCCCCF)nn23)cc1F` are 110 ng/mL, 3.3 and 37 ×10⁻⁶ cm/s.
